Reference: paper PMC5934316 (Oncogene, 2018)
Like-named read-outs stand apart in the source and are kept apart here. Each block holds one compound with its values, some of them ahead of it.

Tests used:
[1] = test system: STAT3-dependent luciferase reporter; experiment: STAT3-dependent luciferase reporter assay; format: cell-based, human; settings: for STAT3-dependent luciferase expression: MDA-MB-231 cells, Figure 1B
In short: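 MDA-MB-231 cells stably carrying a STAT3-dependent luciferase reporter were treated with DMSO or test compound. Dose-response used graded concentrations; the time course used 2 μM for varying times. Luciferase activity was then measured with a commercial kit. Experiments were run at least three times.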

MCF7 [2] = experiment: MTT survival assay; format: cell-based; settings: Homo sapiens, read-out: IC50, survival
In short: (§1)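 Breast cancer lines were cultured in DMEM + 10% FBS at 37 °C, 5% CO2. Cells were seeded at 3–4×10^3 per well in 96-well plates and treated with graded test-compound concentrations for 48 or 72 h. Viable cells were then measured by MTT. Experiments were run at least three times.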

MCF7 [3] = experiment: Annexin V-FITC/PI apoptosis assay; format: cell-based, human
In short: (§2)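 Cells grown in DMEM with 10% FBS at 37 °C, 5% CO2. Seeded at 3×10^5 cells/well in 6-well plates and exposed to test compound for 24 h. Stained with annexin V-FITC and propidium iodide and analysed by flow cytometry. Annexin V+/PI− plus double-positive cells were counted as apoptotic. Experiments were run at least three times.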

[4] = test system: STAT3 target genes, cyclin D1 and Bcl-xL; experiment: Real-time RT-PCR and Western blot of STAT3 target genes in MDA-MB-231 cells; format: cell-based, human; settings: mRNA by real-time RT-PCR and protein by Western blot
In short: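 MDA-MB-231 cells were treated with graded test-compound concentrations. Cyclin D1, Bcl-xL and STAT3 mRNAs were measured by SYBR Green real-time RT-PCR and quantified by 2ΔΔCt against GAPDH (n=3). For protein, cells were treated for 24 h, then analysed by SDS-PAGE/PVDF Western blot with HRP secondaries and ECL on film, using actin as loading control.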

MDA-MB-468 = experiment: MTT survival assay; format: cell-based; settings: Homo sapiens, read-out: IC50, survival
In short: as §1

[5] = Body weight in xenograft study; format: in vivo, mice
In short: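 MDA-MB-231 tumour pieces (~1.5 mm) from a donor xenograft were implanted s.c. in the left flank of 4–6-week-old female Balb/c nude mice. At ~100 mm3, mice were randomised (5/group) to vehicle, 10 or 40 mg/kg test compound, or 0.6 mg/kg vincristine. Dosing was IP every 3 days for 18 days, with body weight recorded every 3 days.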

MDA-MB-231 [6] = experiment: Annexin V-FITC/PI apoptosis assay; format: cell-based, human
In short: as §2

MDA-MB-231 xenografts = experiment: In-vivo efficacy, xenograft tumors; set-up: species or system mice
In short: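 Donor xenograft: 1×10^7 MDA-MB-231 cells injected s.c. into a 5-week-old female Balb/c nude mouse and grown 2 weeks. ~1.5-mm pieces were implanted s.c. in 4–6-week-old female nude mice. At ~100 mm3, five mice per group received vehicle, test compound or vincristine 0.6 mg/kg IP every 3 days for 18 days. Tumour volume was measured blinded every 3 days. IHC covered total/Tyr705-phosphorylated STAT3 and cleaved caspase 3.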

STAT3 [7] = biological target: T1, STAT3 (Homo sapiens, UniProt P40763); format: cell-based
T1 sequence (P40763 whole entry): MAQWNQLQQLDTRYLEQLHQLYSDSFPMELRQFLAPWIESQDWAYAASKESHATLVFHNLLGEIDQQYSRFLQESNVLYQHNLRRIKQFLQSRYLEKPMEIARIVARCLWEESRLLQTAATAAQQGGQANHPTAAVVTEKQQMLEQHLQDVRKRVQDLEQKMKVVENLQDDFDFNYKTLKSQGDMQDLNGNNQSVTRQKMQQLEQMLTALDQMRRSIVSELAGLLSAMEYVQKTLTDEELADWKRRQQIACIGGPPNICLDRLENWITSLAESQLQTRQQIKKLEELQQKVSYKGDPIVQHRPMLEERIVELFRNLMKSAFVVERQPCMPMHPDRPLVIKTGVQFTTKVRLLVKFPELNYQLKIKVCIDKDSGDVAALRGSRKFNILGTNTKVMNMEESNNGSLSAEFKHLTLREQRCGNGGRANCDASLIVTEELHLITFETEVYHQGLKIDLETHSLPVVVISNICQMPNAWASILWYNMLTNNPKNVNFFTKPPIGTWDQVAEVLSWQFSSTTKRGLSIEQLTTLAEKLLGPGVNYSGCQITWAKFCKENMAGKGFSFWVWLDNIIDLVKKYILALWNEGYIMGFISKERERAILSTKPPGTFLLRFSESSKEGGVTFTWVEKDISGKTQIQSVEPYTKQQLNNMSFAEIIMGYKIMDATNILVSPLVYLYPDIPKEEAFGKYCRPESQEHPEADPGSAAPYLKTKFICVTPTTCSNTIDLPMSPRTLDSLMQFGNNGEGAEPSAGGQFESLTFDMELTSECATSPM
In short: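 In MDA-MB-231 cells, constitutive pSTAT3 was assessed after graded doses for 24 h or 2 μM over time, with actin as loading control. For IL-6 induction, serum-starved cells were pretreated, then given IL-6. Localisation after 24 h used methanol/acetone-fixed, Triton-permeabilised cells stained for (p)STAT3 with Alexa555 secondary and DAPI (confocal), or fractionation with histone/actin markers. Dimers were resolved by non-denaturing PAGE and Western blot.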

breast cancer cells = experiment: MTT survival assay, summary over breast cancer cells; format: cell-based; settings: Homo sapiens, 72 h, read-out: IC50 for breast cancer cells
In short: as §1

STAT3 [8] = biological target: T1, STAT3; experiment: Pull-down assay with immobilized BMA097, MDA-MB-231 cell lysate; format: binding
In short: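 Test compound was coupled to CNBr-activated Sepharose 4B and blocked with 10% milk in binding buffer (20 mM Tris-HCl pH 8.0, 150 mM KCl, 1 mM EDTA, 15% glycerol, 0.5% NP-40, 0.2 mM PMSF, protease inhibitors). Beads were mixed with MDA-MB-231 lysate. For competition, lysate was first incubated 30 min at 37 °C with DMSO, 400 μM free compound or an irrelevant compound. For elution, bound material was incubated 1 h with the same agents. Read-out was SDS-PAGE and STAT3 Western blot.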

JAK2 = JAK2 (Homo sapiens, UniProt O60674); experiment: Western blot of JAK2 Tyr1007/1008 phosphorylation in MDA-MB-231 cells; format: cell-based
Sequence of JAK2 (O60674 whole entry): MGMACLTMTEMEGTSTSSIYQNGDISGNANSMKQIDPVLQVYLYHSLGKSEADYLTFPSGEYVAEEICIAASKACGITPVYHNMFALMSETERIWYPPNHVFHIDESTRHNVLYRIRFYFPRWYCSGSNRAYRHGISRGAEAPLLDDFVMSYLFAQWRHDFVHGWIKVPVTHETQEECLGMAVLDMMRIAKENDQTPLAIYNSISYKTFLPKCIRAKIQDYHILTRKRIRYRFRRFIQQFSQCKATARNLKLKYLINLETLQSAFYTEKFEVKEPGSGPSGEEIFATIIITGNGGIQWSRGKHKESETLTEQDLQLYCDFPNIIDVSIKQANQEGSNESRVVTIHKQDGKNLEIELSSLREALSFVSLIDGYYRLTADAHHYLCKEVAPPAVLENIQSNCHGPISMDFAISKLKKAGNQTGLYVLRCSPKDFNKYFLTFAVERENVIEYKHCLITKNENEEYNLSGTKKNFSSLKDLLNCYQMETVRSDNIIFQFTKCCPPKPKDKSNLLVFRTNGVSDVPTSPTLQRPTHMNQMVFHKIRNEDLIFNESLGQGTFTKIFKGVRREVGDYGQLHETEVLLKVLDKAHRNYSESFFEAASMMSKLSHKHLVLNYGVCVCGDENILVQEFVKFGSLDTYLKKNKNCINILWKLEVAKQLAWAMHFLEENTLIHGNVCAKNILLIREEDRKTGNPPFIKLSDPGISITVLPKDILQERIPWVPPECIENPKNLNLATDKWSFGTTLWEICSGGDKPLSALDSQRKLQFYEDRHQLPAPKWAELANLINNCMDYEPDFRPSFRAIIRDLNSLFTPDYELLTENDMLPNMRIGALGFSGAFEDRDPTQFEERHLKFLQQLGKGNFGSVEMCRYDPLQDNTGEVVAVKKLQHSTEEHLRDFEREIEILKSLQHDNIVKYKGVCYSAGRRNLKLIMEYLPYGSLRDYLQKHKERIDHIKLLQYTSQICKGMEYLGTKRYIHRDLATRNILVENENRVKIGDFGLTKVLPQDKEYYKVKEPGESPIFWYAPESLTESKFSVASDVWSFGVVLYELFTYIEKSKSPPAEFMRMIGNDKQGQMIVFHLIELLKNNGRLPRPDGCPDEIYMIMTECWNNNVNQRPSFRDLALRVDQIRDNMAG
In short: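 MDA-MB-231 cells were treated with test compound, and lysates were analysed by SDS-PAGE/PVDF Western blot. Blots were probed for total and Tyr1007/1008-phosphorylated JAK2, detected with HRP secondaries and ECL on film.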

MTT survival assay = format: cell-based; settings: human, MCF10A cells, IC50, cytotoxicity
[9] = test system: MDA-MB-231 and MCF-7 cells; experiment: JC-1 mitochondrial membrane potential assay; format: cell-based, human; settings: JC-1, 24 hours, both cell lines
In short: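 MDA-MB-231 and MCF-7 cells were exposed to graded test-compound concentrations for 24 h. They were then stained with JC-1 (5 μg/mL) for 30 min at 37 °C, washed in PBS and analysed by flow cytometry. Δψm was taken as the ratio of red (aggregate) to green (monomer) fluorescence. Experiments were run at least three times.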

MDA-MB-231 [10] = experiment: MTT survival assay; format: cell-based; settings: Homo sapiens, read-out: IC50, survival
In short: as §1

recombinant STAT3 = experiment: Pull-down assay with immobilized BMA097, purified recombinant STAT3 proteins; format: binding; settings: silver staining
In short: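 Purified recombinant STAT3 deletion proteins were mixed with test compound immobilised on CNBr-activated Sepharose 4B, after milk blocking in Tris-HCl pH 8.0/KCl/NP-40 binding buffer. Pulled-down material was separated by SDS-PAGE and detected by silver staining or STAT3 Western blot.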

STAT3-dependent luciferase expression [1]: significantly inhibited
Compound: CCn1cc(C2=C(c3cn(CCC#N)c4ccccc34)C(=O)NC2=O)c2ccccc21 [BMA016, 2-(1-ethyl-1H-indol-3-yl)-3-[1-(2-cyanoethyl)-1H-indol-3-yl]maleimide]

STAT3-dependent luciferase expression [1]: least inhibition
Compound: N-hydroxy-2-(1-ethyl-1H-indol-3-yl)-3-(1-hydroxy-1H-indol-3-yl)maleimide [BMA127]

The remaining lines, values behind:

Compound: CCn1cc(C2=C(c3cn(CCCC#N)c4ccccc34)C(=O)NC2=O)c2ccccc21 [BMA019, 2-(1-ethyl-1H-indol-3-yl)-3-[1-(3-cyanopropyl)-1H-indol-3-yl]maleimide]
STAT3-dependent luciferase expression [1]: significantly inhibited

Compound: CCn1cc(C2=C(c3cn(CCCCC#N)c4ccccc34)C(=O)N(CO)C2=O)c2ccccc21 [BMA088, N-hydroxymethyl-2-(1-ethyl-1H-indol-3-yl)-3-[1-(4-cyanobutyl)-1H-indol-3-yl] maleimide]
STAT3-dependent luciferase expression [1]: no inhibition

Compound: N#CCCCn1cc(C2=C(c3cn(CCCC#N)c4ccccc34)C(=O)NC2=O)c2ccccc21 [BMA097, 2,3-bis[1-(3-cyanopropyl)-1H-indol-3-yl]maleimide]
IC50 (MCF7 [2]; MCF7, 48 h): 6.4 µM
IC50 (MCF7 [2]; MCF7, 72 h): 3.9 µM
total annexin V-positive cells (MCF7 [3]; 2 μM BMA097, 24 hrs): 34.2%
total annexin V-positive cells (MCF7 [3]; 4 μM BMA097, 24 hrs): 48.1%
expression of STAT3 target genes, cyclin D1 and Bcl-xL [4]: inhibited
IC50 (MDA-MB-468; MDA-MB-468, 48 h): 4 µM
IC50 (MDA-MB-468; MDA-MB-468, 72 h): 1.8 µM
weight loss and apparent phenotypic changes in the mouse model ([5]; 40 mg/kg): lack of weight loss
body weight reduction between the control and treatment groups ([5]; 10 and 40 mg/kg IP): no significant differences
IC50 ([1]; Homo sapiens, MDA-MB-231, read-out: IC50, inhibition of STAT3-dependent luciferase expression): ~1.8 µM
STAT3-dependent luciferase expression [1]: significantly inhibited
t1/2, inhibition of STAT3-dependent luciferase expression ([1]; re-synthesized BMA097, time course at 2 μM): ~ 16 hrs
total annexin V-positive cells (MDA-MB-231 [6]; 2 μM BMA097, 24 hrs): 51.9%
total annexin V-positive cells (MDA-MB-231 [6]; 4 μM BMA097, 24 hrs): 63.8%
growth and final weight of MDA-MB-231 xenograft tumors (MDA-MB-231 xenografts; 10 mg/kg IP every 3 days for 18 days): significantly reduced
growth and final weight of MDA-MB-231 xenograft tumors (MDA-MB-231 xenografts; 40 mg/kg IP every 3 days for 18 days): significantly reduced
caspase 3 cleavage in xenograft tumors (MDA-MB-231 xenografts; IHC staining): induced
phosphorylated STAT3 in xenograft tumors (MDA-MB-231 xenografts; IHC staining, vs vehicle control): reduced level
level of total STAT3 (STAT3 [7]): little effect
phosphorylation of Ser727 of STAT3 (STAT3 [7]): did not affect
phosphorylation of Tyr705 of STAT3 (STAT3 [7]; constitutive, dose- and time-dependent): inhibits
nucleus-localized STAT3 (STAT3 [7]; immunofluorescence and fractionation, 24 hrs): disappeared
STAT3 dimerization (STAT3 [7]; non-denaturing PAGE, dose- and time-dependent): inhibited
IL-6-induced phosphorylation and activation of STAT3 (STAT3 [7]; serum-starved MDA-MB-231 cells): reduced
IC50 (breast cancer cells): 0.9 to 3.9 µM
STAT3 pull-down by BMA097-conjugated Sepharose (STAT3 [8]; lysate of MDA-MB-231 cells): successfully pulled down STAT3
competition of STAT3 pulldown by excess free BMA097 (STAT3 [8]; lysate pre-treated with 400 μM BMA097): completely inhibited
level of total JAK2 (JAK2): no effect
JAK2 phosphorylation/activation (JAK2; Tyr1007/1008): does not inhibit
IC50 at 48 h (MTT survival assay; 48 hrs): 10.6 µM
IC50 at 72 h (MTT survival assay; 72 hrs): 6.5 µM
mitochondrial membrane potential (Δψm) [9]: induced Δψm loss
IC50 (MDA-MB-231 [10]; MDA-MB-231, 48 h): 3.6 µM
IC50 (MDA-MB-231 [10]; MDA-MB-231, 72 h): 0.9 µM
pull-down of recombinant STAT3 lacking the TAD domain (ΔTAD-C) (recombinant STAT3): successfully pulled down
pull-down of recombinant STAT3 with further deletion of the SH2 domain (ΔSH2-C) (recombinant STAT3): abolished the binding

Compound: N#CCCCCn1cc(C2=C(c3cn(CCCCC#N)c4ccccc34)C(=O)NC2=O)c2ccccc21 [BMA100, 2,3-bis[1-(4-cyanobutyl)-1H-indol-3-yl] maleimide]
STAT3-dependent luciferase expression [1]: significantly inhibited
